From ChEMBL document CHEMBL4020802, “Fused bi-heteroaryl substituted hydantoin compounds as TACE inhibitors” (Bioorg Med Chem Lett, 2017) come the findings set out here.

Data set [1] can be described thus: Permeability from apical side to basolateral side in human Caco2 cells. Format: ADME, cell-based. The note with it: Caco-2, read-out: permeability. (Caco-2 cells form a polarised layer with tight junctions and transporters.)
Data set [2] has as its target Disintegrin and metalloproteinase domain-containing protein 17 (Homo sapiens, UniProt P78536). As to the kind of experiment: Inhibition of catalytic domain TACE (unknown origin) by FRET assay.
Data set [3] can be described thus: AUC in rat. As to conditions: in vivo. The format is ADME. Further details: concentration or dose not given beside the values.
A further data set relates to Blood. As to the kind of experiment: Antiinflammatory activity in human whole blood assessed as inhibition of LPS-induced TNF-alpha release preincubated for 1 hr followed by LPS addition after 3.5 hrs by ELISA method. The format is functional. On the technique in general: ELISA stands for enzyme-linked immunosorbent assay.
Data set [4] in a line: AUC in rat at 10 mg/kg, po. The format is ADME, organism-based. As to conditions: in vivo. Put shortly:
(§1)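 Oral dosing of rats, dogs and monkeys, with compounds given as Na+ or HCl salts in a 0.4% HPMC formulation. Doses were 10 mg/kg in rat, 2 or 3 mg/kg in dog, and 3 or 10 mg/kg in monkey. Plasma exposure was reported as AUC in µM·h, and oral bioavailability as F%.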

Data set [5] can be described thus: Oral bioavailability in rat at 10 mg/kg. The note with it: in vivo. Format: ADME, organism-based. Put shortly:
as §1

Data set [6] can be described thus: AUC in dog at 2 mg/kg, po. Format: ADME, organism-based, Canis lupus familiaris. As to conditions: in vivo. An outline of the steps:
as §1

Data set [7] is described as follows: AUC in monkey at 3 mg/kg, po. As to conditions: rhesus monkey, in vivo. Format: ADME, organism-based, Macaca mulatta. Put shortly: as §1

Chain of Disintegrin and metalloproteinase domain-containing protein 17 (P78536 whole entry, the tested form may be a part): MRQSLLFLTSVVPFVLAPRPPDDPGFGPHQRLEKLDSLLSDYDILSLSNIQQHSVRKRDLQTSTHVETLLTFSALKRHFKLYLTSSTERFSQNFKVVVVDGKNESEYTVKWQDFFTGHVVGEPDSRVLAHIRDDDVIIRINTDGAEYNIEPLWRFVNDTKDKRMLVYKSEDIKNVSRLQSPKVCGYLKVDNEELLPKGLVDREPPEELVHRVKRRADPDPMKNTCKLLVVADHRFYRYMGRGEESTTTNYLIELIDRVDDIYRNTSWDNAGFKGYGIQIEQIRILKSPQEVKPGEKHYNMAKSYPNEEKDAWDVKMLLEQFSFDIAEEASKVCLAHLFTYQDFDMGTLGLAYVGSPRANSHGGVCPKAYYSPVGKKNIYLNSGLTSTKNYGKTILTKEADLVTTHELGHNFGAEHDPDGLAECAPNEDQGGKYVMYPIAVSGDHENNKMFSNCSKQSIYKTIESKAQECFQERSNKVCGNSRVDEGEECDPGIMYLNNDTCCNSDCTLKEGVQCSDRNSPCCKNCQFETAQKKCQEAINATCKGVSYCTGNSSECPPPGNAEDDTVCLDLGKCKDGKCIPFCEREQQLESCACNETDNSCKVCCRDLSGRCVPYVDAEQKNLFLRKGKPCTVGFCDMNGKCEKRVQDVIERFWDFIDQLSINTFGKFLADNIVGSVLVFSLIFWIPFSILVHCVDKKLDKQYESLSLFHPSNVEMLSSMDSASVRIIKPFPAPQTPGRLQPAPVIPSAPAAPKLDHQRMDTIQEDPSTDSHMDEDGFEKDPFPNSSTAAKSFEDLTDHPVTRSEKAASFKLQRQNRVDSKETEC

For the compound `COc1ccc2c(c1)C(=O)N(C[C@@]1(C#Cc3cccnc3)NC(=O)NC1=O)C2`, in data set [1], the Papp A→B is 1.6 ×10⁻⁶ cm/s.
Usually Ki stands for the dissociation constant of the complex between target and ligand, obtained from inhibition or displacement. The term AUC denotes the area under the concentration-time curve, a measure of exposure. For `COc1ccc2c(c1)C(=O)N(C[C@@]1(c3cc4nc(N(c5cn[nH]c5)C5CCN(C)CC5)ccc4o3)NC(=O)NC1=O)C2`, the Ki in data set [2] stood at 1 nM. Further, the AUC in data set [3] was 0.06 µM·h. Also, the Papp A→B in data set [1] was 0.1 ×10⁻⁶ cm/s.
What is called IC50 is the point on the concentration scale where inhibition reaches its midpoint. In data set [2], `COc1ccc2c(c1)C(=O)N(C[C@@]1(c3cc4cnc(C)cc4o3)NC(=O)NC1=O)C2` showed a Ki of 0.4 nM. Also, the IC50 in the data set on Blood amounted to 350 nM. In data set [3], the AUC worked out at 19.1 µM·h. Also, in data set [1], the Papp A→B turned out to be 2.05 ×10⁻⁶ cm/s.
With `COc1ccc2c(c1)C(=O)N(C[C@@]1(c3cc4cncc(N)c4o3)NC(=O)NC1=O)C2`, in data set [2], the affinity corresponds to a Ki of 0.4 nM. In addition, in the data set on Blood, the IC50 was 310 nM. This compound yielded an AUC in data set [3] of 0.1 µM·h.
The compound `COc1ccc2c(c1)C(=O)N(C[C@@]1(c3cc4cccnc4o3)NC(=O)NC1=O)C2` yielded an inhibitory constant (Ki) in data set [2] of 0.7 nM. Also, the IC50 in the data set with Blood is 590 nM. In addition, the AUC in data set [3] came to 34 µM·h.
The like results for `COc1ccc2c(c1)C(=O)N(C[C@@]1(c3cc4cnc(C(F)(F)F)cc4o3)NC(=O)NC1=O)C2` were, in that order, 0.5 nM, 1620 nM and 19.3 µM·h.
Consider `COc1ccc2c(c1F)C(=O)N(C[C@@]1(c3cc4nc(N5CCC(N(C)C)CC5)ccc4o3)NC(=O)NC1=O)C2`, for which the IC50 in the data set on Blood was 76 nM. In data set [3], this compound gave an exposure (AUC) of 0.04 µM·h.
Take `COc1ccc2c(c1)C(=O)N(C[C@@]1(c3cn4ccccc4n3)NC(=O)NC1=O)C2`: the Ki in data set [2] amounted to 1.4 nM. In addition, the IC50 in the data set with Blood was 1480 nM.
One may read the bioavailability as the share of a dose that reaches the circulation, judged against a reference dose that is usually intravenous. As to `COc1ccc2c(c1F)C(=O)N(C[C@@]1(c3cc4cnc(C)cc4o3)NC(=O)NC1=O)C2`, the Ki in data set [2] came to 0.4 nM. For the same compound, in the data set with Blood, the IC50 was 210 nM. Also, the AUC in data set [3] came to 26.3 µM·h; in data set [4], 13.4 µM·h; in data set [6], 13.5 µM·h; in data set [7], 1.5 µM·h. In data set [5], this compound came in with a bioavailability of 11%.
On to `COc1ccc2c(c1)C(=O)N(C[C@@]1(c3cc4ncccc4[nH]3)NC(=O)NC1=O)C2`, for which the affinity in data set [2] corresponds to a Ki of 3.6 nM. Further, in the data set on Blood, the IC50 came to 2970 nM.
In data set [2], `COc1ccc2c(c1)C(=O)N(C[C@@]1(c3cc4c(C)nc(C)cc4o3)NC(=O)NC1=O)C2` gave an inhibition constant Ki of 0.5 nM. Further, the IC50 in the data set with Blood was determined as 680 nM. This compound also displayed an AUC in data set [3] of 4.2 µM·h.
In data set [2], `COc1ccc2c(c1)C(=O)N(C[C@@]1(c3cc4nc(-n5cccn5)ccc4o3)NC(=O)NC1=O)C2` gave an inhibition constant Ki of 0.4 nM. Besides, the IC50 with Blood worked out at 1370 nM. Further, the AUC in data set [3] was determined as 21 µM·h.
The like results for `COc1ccc2c(c1)C(=O)N(C[C@@]1(c3cc4c(C#N)nccc4o3)NC(=O)NC1=O)C2` were, in that order, 0.7 nM, 1240 nM and 0.5 µM·h.
The like results for `COc1ccc2c(c1)C(=O)N(C[C@@]1(c3cc4cncnc4o3)NC(=O)NC1=O)C2` were, in that order, 1.6 nM, 770 nM and 2.2 µM·h.
Compound `CNC(=O)c1cnc2cc([C@]3(CN4Cc5ccc(OC)cc5C4=O)NC(=O)NC3=O)oc2c1` registered an inhibition constant Ki in data set [2] of 0.9 nM.
With `COc1ccc2c(c1)C(=O)N(C[C@@]1(c3cc4c(-c5cn[nH]c5)nccc4o3)NC(=O)NC1=O)C2`, the Ki in data set [2] amounted to 0.2 nM. The IC50 with Blood was 150 nM.
In data set [2], `COc1ccc2c(c1)C(=O)N(C[C@@]1(c3cc4nc(N)ccc4o3)NC(=O)NC1=O)C2` had a Ki of 0.5 nM. The IC50 with Blood came out at 187 nM. This compound gave an area under the curve (AUC) in data set [3] of 0.4 µM·h.
The like results for `COc1ccc2c(c1)C(=O)N(C[C@@]1(c3cc4cnc(N5CCNC5=O)cc4o3)NC(=O)NC1=O)C2` were, in that order, 1.8 nM, 210 nM and 1.2 µM·h.
With `COc1ccc2c(c1)C(=O)N(C[C@@]1(c3cc4nc(N(c5cn[nH]c5)C5CCNCC5)ccc4o3)NC(=O)NC1=O)C2`, the Ki in data set [2] stood at 0.4 nM. In addition, the IC50 in the data set on Blood came out at 93 nM. The Papp A→B in data set [1] was found to be 0.22 ×10⁻⁶ cm/s.
For `COc1ccc2c(c1)C(=O)N(C[C@@]1(c3cc4cncc(C)c4o3)NC(=O)NC1=O)C2`, the affinity in data set [2] corresponds to a Ki of 0.5 nM. The IC50 in the data set with Blood is 760 nM. The compound further returned an AUC in data set [3] of 8.7 µM·h.
The like results for `COc1ccc2c(c1)C(=O)N(C[C@@]1(c3cc4ccccc4o3)NC(=O)NC1=O)C2` were, in that order, 0.3 nM, 2310 nM and 0.2 µM·h.
On to `COc1ccc2c(c1F)C(=O)N(C[C@@]1(c3cc4nc(N5CC(=O)NC5=O)c(F)cc4o3)NC(=O)NC1=O)C2`, for which affinity in data set [2] was put at a Ki of 0.4 nM. In addition, in data set [3], the AUC came out at 3.2 µM·h.
In data set [2], `COc1ccc2c(c1)C(=O)N(C[C@@]1(c3cn4ccsc4n3)NC(=O)NC1=O)C2` registered a Ki of 1.3 nM. In the data set on Blood, the half-inhibitory concentration (IC50) was 540 nM. Further, the AUC in data set [3] was 2.2 µM·h.
For `COc1ccc2c(c1)C(=O)N(C[C@@]1(c3cc4cncc(F)c4o3)NC(=O)NC1=O)C2`, in that order: 2 nM, 1090 nM and 2.7 µM·h.
The compound `COc1ccc2c(c1)C(=O)N(C[C@@]1(c3cn4cccnc4n3)NC(=O)NC1=O)C2` registered a Ki in data set [2] of 1.9 nM. Also, in the data set with Blood, the IC50 turned out to be 710 nM. In addition, the AUC in data set [3] was 3.2 µM·h.
The compound `COc1ccc2c(c1)C(=O)N(C[C@@]1(c3cc4c(O)nccc4o3)NC(=O)NC1=O)C2` returned a Ki in data set [2] of 0.2 nM. In the data set with Blood, the IC50 was found to be 250 nM.
For `COc1ccc2c(c1F)C(=O)N(C[C@@]1(c3cc4nc(N5CCNC(=O)C5)ccc4o3)NC(=O)NC1=O)C2`, the Ki in data set [2] was 0.6 nM. For the same compound, the AUC in data set [3] is 0.1 µM·h.
Regarding `COc1ccc2c(c1F)C(=O)N(C[C@@]1(c3cc4nc(C)c(-c5ccc(N)nc5)cc4o3)NC(=O)NC1=O)C2`, the IC50 with Blood was determined as 308 nM.
In data set [2], `COc1ccc2c(c1)C(=O)N(C[C@@]1(c3cc4c(N5CCNCC5)nccc4o3)NC(=O)NC1=O)C2` displayed a Ki of 2.5 nM. Further, the IC50 with Blood is 230 nM.
On to `COc1ccc2c(c1)C(=O)N(C[C@@]1(c3cc4nc(-c5cn[nH]c5)ccc4o3)NC(=O)NC1=O)C2`, for which, in data set [2], the Ki turned out to be 0.5 nM. Also, the IC50 in the data set with Blood came out at 99 nM. Also, the area under the curve (AUC) in data set [3] amounted to 0.1 µM·h.
Compound `COc1ccc2c(c1)C(=O)N(C[C@@]1(c3cc4c(C(F)(F)F)nccc4o3)NC(=O)NC1=O)C2` displayed a Ki in data set [2] of 0.4 nM. In the data set with Blood, the IC50 is 1070 nM.
